Results published in ChEMBL document CHEMBL1131384, “Synthesis and structure-activity relationships of potent and orally active 5-HT4 receptor antagonists: indazole and benzimidazolone derivatives” (J Med Chem, 1998).

Experiments:
[1] = target: 5-hydroxytryptamine receptor 4 (Rattus norvegicus) (UniProt Q62758); test: Antagonistic activity by ability to block serotonin induced relaxation (mediated by activation of 5-hydroxytryptamine 4 receptor) in carbamylcholine (10e-6 M) contracted esophagus at a concentration of 10e-7 M.; assay type: functional, tissue-based
Sequence of 5-hydroxytryptamine receptor 4 (Rattus norvegicus) (Q62758 whole entry): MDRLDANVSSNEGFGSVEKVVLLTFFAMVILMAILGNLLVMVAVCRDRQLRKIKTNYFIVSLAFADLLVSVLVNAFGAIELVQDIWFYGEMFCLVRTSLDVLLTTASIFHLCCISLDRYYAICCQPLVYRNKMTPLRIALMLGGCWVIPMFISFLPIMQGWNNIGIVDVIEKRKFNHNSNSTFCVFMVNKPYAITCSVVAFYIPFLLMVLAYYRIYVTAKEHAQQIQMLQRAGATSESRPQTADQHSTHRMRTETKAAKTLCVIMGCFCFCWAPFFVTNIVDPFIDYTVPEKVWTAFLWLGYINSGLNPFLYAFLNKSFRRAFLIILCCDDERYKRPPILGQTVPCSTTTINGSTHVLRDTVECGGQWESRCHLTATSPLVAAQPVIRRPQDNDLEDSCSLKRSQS
Summary of the method: (§1)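 Isolated rat esophagus precontracted with carbamylcholine (10^-6 M). Tissue was challenged with serotonin (1 µM) in the presence of the antagonist at a given concentration or of vehicle. Relaxation was recorded as % relaxation to 10^-6 M 5-HT, given as mean ± SEM with the number of determinations.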

[2] = target: 5-hydroxytryptamine receptor 4 (Rattus norvegicus) (UniProt Q62758); test: Antagonistic activity evaluated by ability to block serotonin induced relaxation via 5-hydroxytryptamine 4 receptor) in carbamylcholine (10e-6 M) contracted esophagus at a concentration of 0.1 mg/kg (p.o.); assay type: functional, organism-based; set-up: dose 0.1 mg/kg
Summary of the method: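 Rats were dosed with the antagonist by oral gavage. Esophagus was removed 3 h after dosing and challenged ex vivo with serotonin. Read-out was % relaxation of the carbamylcholine-contracted tissue to 10^-6 M 5-HT, given as mean ± SEM with the number of determinations.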

[3] = target: 5-hydroxytryptamine receptor 4 (Rattus norvegicus) (UniProt Q62758); test: Antagonistic activity by ability to block serotonin induced relaxation (mediated by activation of 5-hydroxytryptamine 4 receptor) in carbamylcholine (10e-6 M) contracted esophagus at a concentration of 10e-6 M.; assay type: functional, tissue-based; summary of the method: as §1
[4] = target: T1, Adrenergic receptor alpha-1 (Rattus norvegicus) (UniProt P15823+P23944+P43140); test: Binding affinity for Alpha-1 adrenergic receptor in rat aorta determined by block of norepinephrine induced contraction of rat aorta; assay type: tissue-based
[5] = target: T1, Adrenergic receptor alpha-1 (Rattus norvegicus); test: Affinity for the alpha-1 adrenergic receptor determined by the displacement of [3H]prazosin from rat whole brain tissue.; assay type: tissue-based
[6] = target: 5-hydroxytryptamine receptor 4 (Rattus norvegicus) (UniProt Q62758); test: Antagonistic activity evaluated by ability to block serotonin induced relaxation (via 5-hydroxytryptamine 4 receptor) in carbamylcholine (10e-6 M) contracted esophagus at a concentration of 3*10e-8 M.; assay type: functional
Summary of the method: (§2)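 Isolated rat esophagus precontracted with carbamylcholine (10^-6 M), then challenged with serotonin (1 μM) in the presence of antagonist at the stated concentration or vehicle. Read-out is % relaxation to serotonin, given as mean ± SEM with the number of determinations.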

[7] = target: Serotonin 2 (5-HT2) receptor (Rattus norvegicus) (UniProt P30994+P08909+P14842); test: Binding affinity against 5-hydroxytryptamine 2 receptor in serotonin-induced contraction of the rat aorta; assay type: tissue-based
Sequence of Serotonin 2 (5-HT2) receptor (Rattus norvegicus) (P08909 whole entry, looked up): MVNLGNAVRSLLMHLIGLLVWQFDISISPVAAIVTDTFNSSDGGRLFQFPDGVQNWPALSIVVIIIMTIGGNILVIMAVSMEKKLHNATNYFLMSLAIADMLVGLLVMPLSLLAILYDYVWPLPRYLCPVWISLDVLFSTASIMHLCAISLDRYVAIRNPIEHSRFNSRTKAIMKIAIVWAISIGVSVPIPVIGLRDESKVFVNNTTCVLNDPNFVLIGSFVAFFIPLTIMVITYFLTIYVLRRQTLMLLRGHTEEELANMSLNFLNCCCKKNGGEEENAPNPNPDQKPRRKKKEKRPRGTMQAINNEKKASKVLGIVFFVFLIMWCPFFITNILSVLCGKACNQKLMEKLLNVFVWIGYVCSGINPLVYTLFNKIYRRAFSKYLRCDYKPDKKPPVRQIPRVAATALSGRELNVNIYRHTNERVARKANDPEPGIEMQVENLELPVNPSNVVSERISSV
Sequence of Serotonin 2 (5-HT2) receptor (Rattus norvegicus) (P14842 whole entry, looked up): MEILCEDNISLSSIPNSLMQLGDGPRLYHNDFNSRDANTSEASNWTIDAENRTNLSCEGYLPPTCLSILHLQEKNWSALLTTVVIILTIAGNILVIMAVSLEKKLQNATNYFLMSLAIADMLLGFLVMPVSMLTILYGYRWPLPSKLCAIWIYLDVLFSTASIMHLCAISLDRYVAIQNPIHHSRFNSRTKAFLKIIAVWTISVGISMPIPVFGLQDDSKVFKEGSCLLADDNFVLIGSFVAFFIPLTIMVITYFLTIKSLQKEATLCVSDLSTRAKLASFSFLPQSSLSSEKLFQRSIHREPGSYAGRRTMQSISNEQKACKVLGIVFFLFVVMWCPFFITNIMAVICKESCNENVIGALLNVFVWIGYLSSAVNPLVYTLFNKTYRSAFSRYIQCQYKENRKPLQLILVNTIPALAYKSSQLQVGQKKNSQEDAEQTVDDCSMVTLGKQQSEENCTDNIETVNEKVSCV
Sequence of Serotonin 2 (5-HT2) receptor (Rattus norvegicus) (P30994 whole entry, looked up): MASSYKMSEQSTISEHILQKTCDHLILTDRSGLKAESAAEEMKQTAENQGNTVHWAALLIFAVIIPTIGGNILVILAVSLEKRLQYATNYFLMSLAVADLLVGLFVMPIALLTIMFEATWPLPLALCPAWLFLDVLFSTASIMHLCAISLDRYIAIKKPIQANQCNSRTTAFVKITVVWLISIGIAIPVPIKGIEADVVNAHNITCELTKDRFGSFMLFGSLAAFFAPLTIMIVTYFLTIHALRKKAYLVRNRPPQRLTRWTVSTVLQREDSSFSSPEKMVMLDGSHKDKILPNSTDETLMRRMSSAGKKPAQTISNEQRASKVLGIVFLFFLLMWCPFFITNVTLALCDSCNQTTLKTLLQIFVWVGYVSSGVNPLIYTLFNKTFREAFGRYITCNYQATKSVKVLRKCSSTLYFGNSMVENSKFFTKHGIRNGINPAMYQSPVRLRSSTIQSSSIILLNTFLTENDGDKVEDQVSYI

[8] = target: 5-hydroxytryptamine receptor 4 (Rattus norvegicus) (UniProt Q62758); test: Antagonistic activity of compound was evaluated by ability to block serotonin induced relaxation (mediated by activation of 5-hydroxytryptamine 4 receptor) in carbamylcholine (10e-6 M) contracted esophagus at a concentration of 10e-7 M.; assay type: functional; summary of the method: as §2
[9] = target: 5-hydroxytryptamine receptor 4 (Rattus norvegicus) (UniProt Q62758); test: Antagonistic activity evaluated by ability to block serotonin induced relaxation (mediated by activation of 5-hydroxytryptamine 4 receptor) in carbamylcholine (10e-6 M) contracted esophagus at a concentration of 10e-8 M.; assay type: functional, tissue-based; summary of the method: as §1
[10] = target: 5-hydroxytryptamine receptor 4 (Rattus norvegicus) (UniProt Q62758); test: Antagonistic activity evaluated by ability to block serotonin induced relaxation (mediated by activation of 5-hydroxytryptamine 4 receptor) in carbamylcholine (10e-6 M) contracted esophagus at a concentration of 10e-5 M.; assay type: functional, tissue-based; summary of the method: as §1

Structure (SMILES)	Relaxation [1]	Relaxation [3]	other results
CC(C)n1nc(C(=O)NCCN2CCC(NC(=O)Nc3ccc(F)cc3)CC2)c2ccccc21	44.8%	6.3%	Relaxation [2]: 45.5%
CC(C)n1cc(C(=O)NC2CC3CCC(C2)N3C)c2ccccc21 (configuration not stated)	–	25.3%	–
CC(C)n1nc(C(=O)NCCN2CCC(NC(=O)Nc3ccccc3)CC2)c2ccccc21	–	11%	Relaxation [2]: 33.7%
CC(C)n1nc(C(=O)NCCN2CCC(N)CC2)c2ccccc21	–	36.8%	Relaxation [2]: 41%
CC(C)n1nc(C(=O)NC2CCN(CCCCc3ccccc3)CC2)c2ccccc21	–	4%	pKb [4]: 5.6
CC(C)n1nc(C(=O)NCCN2CCOCC2)c2ccccc21	42.3%	19.8%	–
CCCC(=O)NC1CCN(CCNC(=O)c2nn(C(C)C)c3ccccc23)CC1	26.5%	–	Relaxation [2]: 51%
CCC(C)n1c(=O)n(C(=O)NC2CC3CCC(C2)N3C)c2ccccc21 (configuration not stated)	–	8.8%	–
CC(C)n1nc(C(=O)NCCCCN2CCCCC2)c2ccccc21	43.3%	3.3%	pKi [5]: 5.2; Relaxation [2]: 49%
CC(C)n1nc(C(=O)NC2CCN(CCCOc3ccc(F)cc3)CC2)c2ccccc21	15.7%	7.5%	Relaxation [6]: 36%; pKi [5]: 7.69; pKb [4]: 6.7; pKb [7]: 6.8
CC(C)n1nc(C(=O)NC2CC3CCC(C2)N3C)c2ccccc21 (configuration not stated)	–	8%	Relaxation [8]: 9%; Relaxation [9]: 43.2%
CC(C)n1nc(C(=O)NC2CCN(CCNS(C)(=O)=O)CC2)c2ccccc21	16%	6.8%	pKi [5]: < 4; pKb [4]: < 5
CC(C)n1nc(C(=O)NC2CCNCC2)c2ccccc21	–	32%	–
CC(C)n1nc(C(=O)NCCN2CCC(Cc3ccccc3)CC2)c2ccccc21	42%	16.4%	Relaxation [2]: 26%
CC(C)n1nc(C(=O)NCCN2CCC(NC(=O)c3ccccc3)CC2)c2ccccc21	14.7%	2%	Relaxation [9]: 34.3%; Relaxation [2]: 50%
CC(C)n1nc(C(=O)NCCN2CCN(C(=O)c3ccccc3)CC2)c2ccccc21	–	19.8%	–

Structure (SMILES)	Relaxation [1]	Relaxation [3]	other results
CN1C2CCC1CC(NC(=O)c1n[nH]c3ccccc13)C2 (configuration not stated)	–	–	Relaxation [10]: 50.5%
CC(C)n1nc(C(=O)NCCN2CCC(NS(C)(=O)=O)CC2)c2ccccc21	–	7.3%	Relaxation [2]: 29%
COc1cc(N)c(Cl)cc1C(=O)NC1CCN(CCCOc2ccc(F)cc2)CC1OC (configuration not stated)	–	7%	pKb [4]: 6.7; Relaxation [10]: 20.3%; pKb [7]: 7.89
CC(C)n1nc(C(=O)NC2CCN(CCCc3ccccc3)CC2)c2ccccc21	–	3.7%	pKb [4]: 5.8
CN1C2CCC1CC(NC(=O)c1cccc3ccccc13)C2 (configuration not stated)	–	–	Relaxation [10]: 76.5%
CCn1c(=O)n(C(=O)NC2CC3CCC(C2)N3C)c2ccccc21 (configuration not stated)	–	–	Relaxation [6]: 37.5%
CC(C)n1nc(C(=O)NC2CCN(CCCCCc3ccccc3)CC2)c2ccccc21	–	43.7%	–
CC(C)n1c(=O)n(C(=O)NC2CCN(CCCOc3ccc(F)cc3)CC2)c2ccccc21	62%	–	–
CC(C)n1nc(C(=O)NC2CCN(CCN3C(=O)c4ccccc4C3=O)CC2)c2ccccc21	–	7.5%	pKb [7]: < 5
CC(C)n1c(=O)n(C(=O)NC2CCN(C)CC2)c2ccccc21	40.8%	7.5%	–
CC(C)n1nc(C(=O)NC2CCN(CCNC(=O)c3ccccc3)CC2)c2ccccc21	28%	6%	pKi [5]: 6.62; pKb [4]: 5.8
CCC(C)n1cc(C(=O)NC2CC3CCC(C2)N3C)c2ccccc21 (configuration not stated)	–	57.8%	–
CN1C2CCC1CC(NC(=O)n1c(=O)n(C)c3ccccc31)C2 (configuration not stated)	–	7.3%	–
CC(C)n1nc(C(=O)NC2CCN(CCc3ccccc3)CC2)c2ccccc21	–	1.3%	pKb [4]: 7.68
CN1C2CCC1CC(NC(=O)c1cn(C)c3ccccc13)C2 (configuration not stated)	–	47.3%	–
